Experimental data as given in ChEMBL document CHEMBL4425094, “Novel Benzo[a]quinolizidine Analogs Induce Cancer Cell Death through Paraptosis and Apoptosis” (J Med Chem, 2016).

Columns and labels:
DU-145 = test: Cytotoxicity against human DU145 cells assessed as cell growth inhibition after 24 hrs by MTT assay; assay type: functional, cell-based; conditions: DU-145, 24 h
In short: (§1)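 Cells seeded 24 h in RPMI 1640 + 10% FBS. RWPE-1 was kept in K-SFM with bovine pituitary extract and EGF. Cells then exposed to compounds for 24 h at 37 °C, 5% CO2, with DMSO vehicle and docetaxel as positive control. MTT added for 4 h, absorbance read at 570 nm. Triplicate runs, IC50 reported as mean of three experiments.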

K562 = test: Cytotoxicity against human K562 cells assessed as cell growth inhibition after 24 hrs by MTT assay; assay type: functional, cell-based; conditions: K562, 24 h; in short: as §1
MDA-MB-231 = test: Cytotoxicity against human MDA-MB-231 cells assessed as cell growth inhibition after 24 hrs by MTT assay; assay type: functional, cell-based; conditions: MDA-MB-231, 24 h; in short: as §1
RWPE-1 = test: Cytotoxicity against human RWPE1 cells assessed as cell growth inhibition after 24 hrs by MTT assay; assay type: cell-based; conditions: RWPE-1, 24 h; in short: as §1
HeLa = test: Cytotoxicity against human HeLa cells assessed as cell growth inhibition after 24 hrs by MTT assay; assay type: functional, cell-based; in short: as §1
MCF7 = test: Cytotoxicity against human MCF7 cells assessed as cell growth inhibition after 24 hrs by MTT assay; assay type: functional, cell-based; conditions: MCF7, 24 h; in short: as §1
PC-3 = test: Cytotoxicity against human PC3 cells assessed as cell growth inhibition after 24 hrs by MTT assay; assay type: functional, cell-based; conditions: PC-3, 24 h; in short: as §1

Row | SMILES | IC50 (DU-145) | IC50 (K562) | IC50 (MDA-MB-231) | IC50 (RWPE-1) | IC50 (HeLa) | IC50 (MCF7) | IC50 (PC-3)
1 | C[C@@H]1CC(=O)C[C@H]2c3cc(OCc4ccc(Br)cc4)c(OCc4ccc(Br)cc4)cc3CCN12 (relative stereo) | > 20 µM | > 20 µM | > 20 µM | > 20 µM | > 20 µM | > 20 µM | > 20 µM
2 | O[C@@H]1C[C@@H](c2ccccc2)N2CCc3cc(OCc4ccccc4)ccc3[C@@H]2C1 | > 20 µM | > 20 µM | > 20 µM | > 20 µM | > 20 µM | > 20 µM | > 20 µM
3 | C[C@@H]1C[C@@H](O)C[C@H]2c3cc(OCc4cc(F)cc(F)c4)c(OCc4cc(F)cc(F)c4)cc3CCN12 | 1.88 µM | 1.89 µM | 2.11 µM | 4.42 µM | 1.96 µM | 1.71 µM | 1.35 µM
4 | Cc1cc(C)cc(COc2cc3c(cc2OCc2cc(C)cc(C)c2)[C@@H]2CC(=O)C[C@@H](C)N2CC3)c1 (relative stereo) | > 20 µM | > 20 µM | > 20 µM | > 20 µM | > 20 µM | > 20 µM | > 20 µM
5 | C[C@@H]1C[C@H](O)C[C@H]2c3cc(OCc4cccc(F)c4)c(OCc4cccc(F)c4)cc3CCN12 | 3.05 µM | 1.08 µM | 1.23 µM | 4.45 µM | 1.31 µM | 0.62 µM | 1.36 µM
6 | CCCCCC[C@@H]1C[C@H](O)C[C@H]2c3cc(OCc4ccccc4)c(OCc4ccccc4)cc3CCN12 | > 20 µM | > 20 µM | > 20 µM | > 20 µM | > 20 µM | > 20 µM | > 20 µM
7 | CC[C@@H]1C[C@@H](O)C[C@H]2c3cc(OCc4ccccc4)c(OCc4ccccc4)cc3CCN12 | 1.68 µM | 1.41 µM | 2.88 µM | 2.2 µM | 2.43 µM | 2.79 µM | 2.15 µM
8 | O[C@@H]1C[C@@H](c2ccc(-c3ccccc3)cc2)N2CCc3cc(OCc4ccccc4)c(OCc4ccccc4)cc3[C@@H]2C1 | 1.36 µM | 3.24 µM | 3.28 µM | 4.42 µM | 3.42 µM | 0.28 µM | 1.16 µM
9 | C/C=C/C(=O)CC1c2cc(OCc3cc(C)cc(C)c3)c(OCc3cc(C)cc(C)c3)cc2CCN1C(=O)OC(C)(C)C (stereo unspecified) | > 20 µM | > 20 µM | > 20 µM | > 20 µM | > 20 µM | > 20 µM | > 20 µM
10 | COc1ccc([C@@H]2C[C@H](O)C[C@H]3c4cc(OCc5cc(F)cc(F)c5)c(OCc5cc(F)cc(F)c5)cc4CCN23)cc1OC | > 20 µM | > 20 µM | > 20 µM | > 20 µM | > 20 µM | > 20 µM | > 20 µM
11 | O=C1C[C@@H](c2ccccc2)N2CCc3cc4c(cc3[C@@H]2C1)OCO4 (relative stereo) | > 20 µM | > 20 µM | > 20 µM | > 20 µM | > 20 µM | > 20 µM | > 20 µM
12 | CC[C@@H]1C[C@@H](O)C/C=C(/C)[C@H]2c3cc(OCc4ccccc4)c(OCc4ccccc4)cc3CCN12 | > 20 µM | > 20 µM | > 20 µM | > 20 µM | > 20 µM | > 20 µM | > 20 µM
13 | COc1ccc([C@@H]2C[C@@H](O)C[C@H]3c4cc(OCc5ccccc5)c(OCc5ccccc5)cc4CCN23)cc1 | > 20 µM | > 20 µM | > 20 µM | > 20 µM | > 20 µM | > 20 µM | > 20 µM
14 | C[C@@H]1C[C@@](C)(O)C[C@H]2c3cc(OCc4cc(F)cc(F)c4)c(OCc4cc(F)cc(F)c4)cc3CCN12 | 1.33 µM | 1.13 µM | 2.81 µM | 4.45 µM | 1.29 µM | 1.98 µM | 1.29 µM
15 | O=C1C[C@@H](c2ccc([N+](=O)[O-])cc2)N2CCc3cc(OCc4ccccc4)c(OCc4ccccc4)cc3[C@@H]2C1 | > 20 µM | > 20 µM | > 20 µM | > 20 µM | > 20 µM | > 20 µM | > 20 µM
16 | COc1ccc([C@@H]2CC(=O)C[C@H]3c4cc(OCc5ccccc5)c(OCc5ccccc5)cc4CCN23)cc1 (relative stereo) | > 20 µM | > 20 µM | > 20 µM | > 20 µM | > 20 µM | > 20 µM | > 20 µM
17 | O=C1C[C@@H](c2ccc(-c3ccccc3)cc2)N2CCc3cc(OCc4ccccc4)c(OCc4ccccc4)cc3[C@@H]2C1 (relative stereo) | > 20 µM | > 20 µM | > 20 µM | > 20 µM | > 20 µM | > 20 µM | > 20 µM

Row | SMILES | IC50 (DU-145) | IC50 (K562) | IC50 (MDA-MB-231) | IC50 (RWPE-1) | IC50 (HeLa) | IC50 (MCF7) | IC50 (PC-3)
18 | CCCCCCCCCCCCCCCCOc1cc2c(cc1OCCCCCCCCCCCCCCCC)[C@@H]1CC(=O)C[C@@H](C)N1CC2 | > 20 µM | > 20 µM | > 20 µM | > 20 µM | > 20 µM | > 20 µM | > 20 µM
19 | CC[C@@H]1CC(=O)C[C@H]2c3cc(OCc4ccccc4)c(OCc4ccccc4)cc3CCN12 (relative stereo) | > 20 µM | > 20 µM | > 20 µM | > 20 µM | > 20 µM | > 20 µM | > 20 µM
20 | CCCCCC[C@@H]1CC(=O)C[C@H]2c3cc(OCc4ccccc4)c(OCc4ccccc4)cc3CCN12 (relative stereo) | > 20 µM | > 20 µM | > 20 µM | > 20 µM | > 20 µM | > 20 µM | > 20 µM
21 | O=C1C=CN2CCc3cc(OCc4ccccc4)c(OCc4ccccc4)cc3C2C1 (stereo unspecified) | > 20 µM | > 20 µM | > 20 µM | > 20 µM | > 20 µM | > 20 µM | > 20 µM
22 | O[C@]1(c2ccccc2)C[C@@H](c2ccccc2)N2CCc3cc(OCc4ccccc4)c(OCc4ccccc4)cc3[C@@H]2C1 | > 20 µM | > 20 µM | > 20 µM | > 20 µM | > 20 µM | > 20 µM | > 20 µM
23 | Oc1cc2c(cc1O)[C@@H]1C[C@H](O)C[C@@H](c3ccccc3)N1CC2 | > 20 µM | > 20 µM | > 20 µM | > 20 µM | > 20 µM | > 20 µM | > 20 µM
24 | O=[N+]([O-])c1ccc([C@@H]2C[C@H](O)C[C@H]3c4cc(OCc5ccccc5)c(OCc5ccccc5)cc4CCN23)cc1 | > 20 µM | > 20 µM | > 20 µM | > 20 µM | > 20 µM | > 20 µM | > 20 µM
25 | O=C1C[C@@H](c2ccccc2)N2CCc3cc(O)c(O)cc3[C@@H]2C1 (relative stereo) | > 20 µM | > 20 µM | > 20 µM | > 20 µM | > 20 µM | > 20 µM | > 20 µM
26 | CC[C@@H]1C[C@H](O)C/C=C(/C)[C@H]2c3cc(OCc4ccccc4)c(OCc4ccccc4)cc3CCN12 | > 20 µM | > 20 µM | > 20 µM | > 20 µM | > 20 µM | > 20 µM | > 20 µM
27 | C[C@@H]1C[C@@](C)(O)C[C@H]2c3cc(OCc4ccc(Br)cc4)c(OCc4ccc(Br)cc4)cc3CCN12 | 1.97 µM | 1.79 µM | 1.2 µM | 2.95 µM | 1.88 µM | 0.84 µM | 0.79 µM
28 | O[C@H]1C[C@@H](c2ccccc2)N2CCc3ccccc3[C@@H]2C1 | > 20 µM | > 20 µM | > 20 µM | > 20 µM | > 20 µM | > 20 µM | > 20 µM
29 | COc1cc2c(cc1OC)[C@@H]1C[C@H](O)C[C@@H](c3ccccc3)N1CC2 | > 20 µM | > 20 µM | > 20 µM | > 20 µM | > 20 µM | > 20 µM | > 20 µM
30 | CCOC1c2cc(OCc3cc(C)cc(C)c3)c(OCc3cc(C)cc(C)c3)cc2CCN1C(=O)OC(C)(C)C (stereo unspecified) | > 20 µM | > 20 µM | > 20 µM | > 20 µM | > 20 µM | > 20 µM | > 20 µM
31 | C[C@@H]1CC(=O)C[C@H]2c3cc4c(cc3CCN12)OCO4 (relative stereo) | > 20 µM | > 20 µM | > 20 µM | > 20 µM | > 20 µM | > 20 µM | > 20 µM
32 | C[C@@H]1C[C@@H](O)C[C@H]2c3cc(OCc4ccccc4)c(OCc4ccccc4)cc3CCN12 | 2.18 µM | 1.52 µM | 1.15 µM | 1.84 µM | 2.66 µM | 2.2 µM | 2.81 µM
33 | COc1ccc([C@@H]2C[C@@H](O)C[C@H]3c4cc(OCc5ccccc5)c(OCc5ccccc5)cc4CCN23)cc1OC | 1.59 µM | 5.42 µM | 1.15 µM | 2.08 µM | 3.46 µM | 2 µM | 1.51 µM
